How the values were obtained:
[1] = Stability in mouse plasma assessed as parent compound remaining at 20 uM measured after 1 hr by LC-MS/MS analysis
[2] = Stability in swine plasma assessed as parent compound remaining at 20 uM measured after 1 hr by LC-MS/MS analysis; conditions: Sus scrofa, pig
[3] = Stability in swine jejunum assessed as parent compound remaining at 20 uM measured after 1 hr by LC-MS/MS analysis; format: ADME, tissue-based, Sus scrofa; conditions: pig
Method in brief: (§1)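 Washed swine jejunum was diluted 10-fold in 0.1 M potassium phosphate buffer and probe-sonicated. Prodrug was spiked at 20 µM final and incubated 1 h at 37 °C with orbital shaking. Triplicate quench in acetonitrile with losartan internal standard. Percent parent remaining by LC-MS/MS peak-area ratio.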

[4] = Stability in human plasma assessed as parent compound remaining at 20 uM measured after 1 hr by LC-MS/MS analysis
[5] = Stability in swine jejunum at 20 uM measured after 1 hr by LC-MS/MS analysis; format: ADME, tissue-based, Sus scrofa; conditions: pig
Method in brief: as §1

[6] = Stability in swine liver homogenates assessed as parent compound remaining at 20 uM measured after 1 hr by LC-MS/MS analysis; conditions: Sus scrofa, pig, tissue homogenate
[7] = Prodrug conversion in human P493B cells suspended in human plasma assessed as 6-diazo-5-oxo-L-norleucine formation measured after 1 hr by HRMS analysis; format: ADME, cell-based
Method in brief: (§2)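 Metabolite identification: compound was incubated 1 h with 10 million P493B cells suspended in 1 mL human plasma. Cell pellets were collected and metabolites identified by HRMS.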

[8] = Drug level in human P493B cells suspended in human plasma assessed as tumor cell to plasma ratio by measuring 6-diazo-5-oxo-L-norleucine formation at 20 uM measured after 1 hr by LC-MS/MS analysis relative to 6-diazo-5-oxo-L-norleucine alone; format: ADME, cell-based
Method in brief: (§3)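 Cells were grown in RPMI 1640 with 10% FBS, washed in DPBS and resuspended in human plasma at 10 million cells/mL. After 5 min preincubation at 37 °C, compound was added at 20 µM final for 1 h. The mix was centrifuged at 10 000g and the washed pellet and plasma were quantified separately. DON was read by LC-MS/MS after dabsyl chloride derivatisation, intact prodrug directly. Standard curves were made in naive cells or plasma.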

[9] = Prodrug conversion in human P493B cells suspended in human plasma assessed as 6-diazo-5-oxo-L-norleucine formation at 20 uM measured after 1 hr by LC-MS/MS analysis; format: ADME, cell-based
Method in brief: as §3

[10] = Stability in human plasma suspended with human P493B cells at 20 uM measured after 1 hr by LC-MS/MS analysis; format: ADME, cell-free
Method in brief: as §3

[11] = Drug level in human P493B cells suspended in human plasma assessed as tumor cell to plasma ratio by measuring 6-diazo-5-oxo-L-norleucine formation at 20 uM measured after 1 hr by LC-MS/MS analysis; format: ADME, cell-based
Method in brief: as §3

[12] = organism: Homo sapiens; assay: (§4) Antiproliferative activity against human P493B cells measured after 72 hrs by CellTiter 96 aqueous one solution cell proliferation assay; format: functional, cell-based
Method in brief: (§5)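 P493B lymphoma cells seeded at 20 000 cells/well in growth medium. DMSO stocks added as a 1:10 serial dilution, final 0.2% DMSO. Cells grown 72 h with compound, then given CellTiter 96 AQueous reagent for 2 h and read by absorbance at 490 nm. EC50 obtained by nonlinear regression of log-transformed data.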

[13] = as §4; format: functional, cell-based
Method in brief: as §5

[14] = Drug level in human P493B cells suspended in human plasma assessed as tumor cell to plasma ratio at 20 uM measured after 1 hr by LC-MS/MS analysis; format: ADME, cell-based
Method in brief: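 P493B cells grown in RPMI 1640 with 10% FBS, then suspended in human plasma at 10 million cells/mL. Suspension preincubated 5 min at 37 °C, dosed to a final 20 μM, held 1 h at 37 °C, then spun to separate cells from plasma. DON and intact prodrug in pellet and plasma measured by LC-MS/MS; for DON, after dabsyl chloride derivatization. Ratio = cell DON/plasma DON.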

[15] = Prodrug conversion in human P493B cells suspended in human plasma assessed as (S)-isopropyl 2-amino-6-diazo-5-oxohexanoate formation measured after 1 hr by HRMS analysis; format: ADME, cell-based
Method in brief: as §2

Compound | Stability [1] [%] | Stability [2] [%] | Stability [3] [%] | Stability [4] [%] | Stability [5] | Stability [6] [%] | other results
CCCCCCCC(=O)N[C@@H](CCCCNC(C)=O)C(=O)N[C@@H](CCC(=O)C=[N+]=[N-])C(=O)OC(C)C | 0 | 91 | > 50 | 95 | – | – | –
CC(=O)NCCCC[C@H](NC(=O)[C@@H]1Cc2ccccc2CN1)C(=O)N[C@@H](CCC(=O)C=[N+]=[N-])C(=O)OC(C)C | 0 | 62 | – | 95 | Unstable | 0 | –
CC(C)OC(=O)[C@@H](N)CCC(=O)C=[N+]=[N-] | – | – | – | – | – | – | Drug metabolism [7]: Metabolite_Detected
CC(=O)NCCCC[C@H](NC(=O)[C@@H]1Cc2ccccc2CN1C(C)=O)C(=O)N[C@@H](CCC(=O)C=[N+]=[N-])C(=O)OC(C)C | 0 | 98 | > 50 | 110 | – | 72 | fold change (FC) [8]: 115; Drug metabolism [9]: 0.12 µM; Stability [10]: Stable; Ratio [11]: 46
CC(=O)NCCCC[C@H](NC(=O)OCC1c2ccccc2-c2ccccc21)C(=O)N[C@@H](CCC(=O)C=[N+]=[N-])C(=O)OC(C)C | 2 | 78 | – | 93 | Unstable | 19 | –
CC(=O)NCCCC[C@H](NC(=O)[C@H](Cc1c[nH]c2ccccc12)NC(C)=O)C(=O)N[C@@H](CCC(=O)C=[N+]=[N-])C(=O)OC(C)C | 0 | 75 | > 50 | 102 | – | 67 | fold change (FC) [8]: 30; Drug metabolism [9]: Metabolite_Detected; Stability [10]: Stable; Ratio [11]: 11
CC(=O)NCCCC[C@H](NC(=O)Cc1c[nH]c2ccccc12)C(=O)N[C@@H](CCC(=O)C=[N+]=[N-])C(=O)OC(C)C | 0 | 98 | > 50 | 94 | – | 40 | –
CCCCCCCCCCCCCCCC(=O)N[C@@H](CCCCNC(C)=O)C(=O)N[C@@H](CCC(=O)C=[N+]=[N-])C(=O)OC(C)C | 30 | 88 | – | 84 | Unstable | – | –
CC(=O)NCCCC[C@H](NC(=O)[C@H](Cc1c[nH]c2ccccc12)NC(=O)C(C)(C)C)C(=O)N[C@@H](CCC(=O)C=[N+]=[N-])C(=O)OC(C)C | 0 | 95 | – | 88 | Unstable | – | –
CC(=O)NCCCC[C@H](NC(=O)OC(C)(C)C)C(=O)N[C@@H](CCC(=O)C=[N+]=[N-])C(=O)OC(C)C | 1 | 85 | – | 95 | – | – | fold change (FC) [8]: 32; Drug metabolism [9]: Metabolite_Detected; Stability [10]: Stable; Ratio [11]: 13
[N-]=[N+]=CC(=O)CC[C@H](N)C(=O)O [6-DIAZO-5-OXO-L-NORLEUCINE] | – | – | – | – | – | – | Activity [12]: Dose-dependent effect; EC50 [13]: 10 µM; Ratio [14]: 0.4
CC(C)OC(=O)[C@H](CCC(=O)C=[N+]=[N-])NC(=O)[C@H](CCCCN)NC(=O)C12CC3CC(CC(C3)C1)C2 | – | – | – | – | – | – | Drug metabolism [15]: Metabolite_Detected
CC(=O)NCCCC[C@H](NC(=O)[C@@H](N)Cc1c[nH]c2ccccc12)C(=O)N[C@@H](CCC(=O)C=[N+]=[N-])C(=O)OC(C)C | 0 | 19 | – | 7 | Unstable | 0 | –
CC(=O)NCCCC[C@H](NC(=O)OC12CC3CC(CC(C3)C1)C2)C(=O)N[C@@H](CCC(=O)C=[N+]=[N-])C(=O)OC(C)C | 4 | 77 | > 50 | 100 | – | – | –

Reference: ChEMBL document CHEMBL4340525, “Tumor-Targeted Delivery of 6-Diazo-5-oxo-l-norleucine (DON) Using Substituted Acetylated Lysine Prodrugs” (J Med Chem, 2019)
